Calls of active or inactive are those of the source. The rule behind the calls is not given here.
Experiments:
[1] = Cytotoxicity against rat PC12 cells assessed as reduction in cell viability at 20 uM to 100 uM incubated for 24 hrs by MTT assay; type: cell-based; settings: pc-12, 24 h
PC-12 [2] = experiment: Cytoprotection activity against H2O2-induced cytotoxicity in rat PC12 cells assessed as cell viability at 10 and 20 uM pre-incubated for 24 hrs before H2O2 exposure for 12 hrs by LDH release assay; type: functional, cell-based
PC-12 [3] = experiment: Cytoprotection activity against H2O2-induced apoptosis in rat PC12 cells assessed as reduction in apoptotic nuclei levels at 10 and 20 uM pre-incubated for 24 hrs before H2O2 exposure for 5 hrs by Hoechst 33342 staining based fluorescent microscopy; type: functional, cell-based
In short: (§1)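 PC12 cells seeded 2×10^5/well, grown 1 day, pretreated with compound 24 h, then medium replaced with fresh medium containing 200 μM 6-OHDA or 500 μM H2O2 for 5 h; Hoechst 33342 added at 5 μg/mL final; condensed, brightly fluorescent nuclei counted as apoptotic under fluorescence microscopy.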

PC-12 [4] = experiment: Cytoprotection activity against 6-OHDA-induced apoptosis in rat PC12 cells assessed as reduction in apoptotic nuclei levels at 10 and 20 uM pre-incubated for 24 hrs before 6-OHDA exposure for 5 hrs by Hoechst 33342 staining based fluorescent microscopy; type: functional, cell-based; in short: as §1
PC-12 [5] = experiment: Cytoprotection activity against 6-OHDA-induced apoptosis in rat PC12 cells assessed as reduction in caspase-3 activation at 10 and 20 uM pre-incubated for 24 hrs before 6-OHDA exposure for 24 hrs by colorimetric assay; type: functional, cell-based
In short: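 Lysed in RIPA buffer (pH 7.5), protein by Bradford; caspase-3 measured colorimetrically with Ac-DEVD-pNA substrate, expressed as % of control; mean ± SD, three independent experiments.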

PC-12 [6] = experiment: Cytoprotection activity against 6-OHDA-induced oxidative stress in rat PC12 cells assessed as reduction in ROS generation at 10 and 20 uM pre-incubated for 24 hrs before 6-OHDA exposure for 5 hrs by DCFH-DA dye based fluorescent microscopy; type: functional, cell-based
[7] = Antioxidant activity assessed as DPPH radical scavenging activity at 20 uM incubated for 30 mins by spectrophotometry; type: physicochemical; settings: 0.5 h
PC-12 [8] = experiment: Induction of antioxidant genes expression in rat PC12 cells assessed as increase in GCLM mRNA level at 20 uM incubated for 6 hrs by qRT-PCR method; type: functional, cell-based
In short: (§2)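 PC12 cells, 1×10^6 per 60-mm dish, 1 day, then 20 μM compound for 0, 3, 6 and 12 h; total RNA isolated, quantified by 260/280 absorbance; mRNA by real-time RT-PCR normalized to GAPDH; mean ± SD of three independent experiments versus 0 h.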

PC-12 [9] = experiment: Induction of antioxidant genes expression in rat PC12 cells assessed as increase in TrxR1 mRNA level at 20 uM incubated for 6 hrs by qRT-PCR method; type: functional, cell-based
In short: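 PC12 cells (1×10^6 per 60-mm dish) seeded 1 day, then exposed to 20 μM compound for 0, 3, 6 and 12 h. Total RNA isolated and quantified by 260/280 absorbance. Transcripts measured by qRT-PCR, normalized to GAPDH internal control, compared against 0 h control. Means ± SD of three independent experiments.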

PC-12 [10] = experiment: Induction of antioxidant genes expression in rat PC12 cells assessed as increase in TrxR1 mRNA level at 20 uM incubated for 12 hrs by qRT-PCR method; type: functional, cell-based; in short: as §2
PC-12 [11] = experiment: Induction of antioxidant genes expression in rat PC12 cells assessed as increase in Trx1 mRNA level at 20 uM incubated for 3 hrs by qRT-PCR method; type: functional, cell-based; in short: as §2
PC-12 [12] = experiment: Induction of antioxidant genes expression in rat PC12 cells assessed as increase in Trx1 mRNA level at 20 uM incubated for 12 hrs by qRT-PCR method; type: functional, cell-based; in short: as §2
PC-12 [13] = experiment: Cytoprotection activity against H2O2-induced oxidative stress in rat PC12 cells assessed as Trx activity at pre-incubated for 24 hrs before H2O2 exposure for 12 hrs by recombinant rat TrxR1 based assay; type: functional, cell-based
In short: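 Cellular Trx activity: extract with 20 μg protein incubated 30 min at 37 °C in 100 mM Tris-HCl pH 7.4 with 0.3 mM insulin, 660 μM NADPH, 3 mM EDTA, 60 nM recombinant rat TrxR1; stopped with 1 mM DTNB in 6 M guanidine-HCl pH 8.0; A412 minus TrxR-free blank; % of DMSO control.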

[14] = molecular target: T1, Nuclear factor erythroid 2-related factor 2 (Rattus norvegicus) (UniProt O54968); experiment: Induction of Nrf2-mediated antioxidant genes expression in rat PC12 cells assessed as increase in NQO1 protein expression at 10 and 20 uM incubated for 20 hrs by Western blotting method; type: cell-based; settings: PC-12
T1 sequence (whole entry): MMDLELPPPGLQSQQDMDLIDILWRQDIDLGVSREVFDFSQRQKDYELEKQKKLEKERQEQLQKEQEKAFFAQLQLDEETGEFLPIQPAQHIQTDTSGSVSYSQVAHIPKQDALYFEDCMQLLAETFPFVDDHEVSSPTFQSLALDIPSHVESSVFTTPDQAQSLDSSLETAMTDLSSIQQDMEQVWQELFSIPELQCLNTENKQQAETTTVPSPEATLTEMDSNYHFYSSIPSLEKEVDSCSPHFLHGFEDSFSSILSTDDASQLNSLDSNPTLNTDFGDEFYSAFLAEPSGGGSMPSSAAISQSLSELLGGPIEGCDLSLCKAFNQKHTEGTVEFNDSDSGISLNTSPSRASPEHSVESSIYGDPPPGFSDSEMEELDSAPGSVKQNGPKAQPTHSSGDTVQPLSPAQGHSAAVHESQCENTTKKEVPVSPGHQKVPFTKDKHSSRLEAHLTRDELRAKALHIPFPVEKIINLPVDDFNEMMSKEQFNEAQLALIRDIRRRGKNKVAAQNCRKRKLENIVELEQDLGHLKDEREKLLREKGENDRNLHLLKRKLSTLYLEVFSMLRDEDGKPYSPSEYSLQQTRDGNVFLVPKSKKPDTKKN

PC-12 [15] = experiment: Induction of total Nrf2 protein expression in rat PC12 cells at 20 uM incubated for 2 to 8 hrs by Western blotting method; type: functional, cell-based
In short: (§3)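 Seeded at 1×10^6 cells per 60-mm dish for 24 h, PC12 cells were treated with 20 μM compound for 0, 2, 4 and 8 h. Whole-cell, cytosolic and nuclear protein extracts were then prepared and Nrf2 probed by Western blot.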

PC-12 [16] = experiment: Reduction in cytosolic Nrf2 protein level in rat PC12 cells at 20 uM incubated for 2 to 8 hrs by Western blotting method; type: functional, cell-based; in short: as §3
PC-12 [17] = experiment: Cytoprotection activity against H2O2-induced cytotoxicity in rat PC12 cells assessed as cell viability at 10 and 20 uM pre-incubated for 24 hrs before H2O2 exposure for 12 hrs in presence of shNrf2 by MTT assay; type: functional, cell-based
PC-12 [18] = experiment: Cytoprotection activity against 6-OHDA-induced cytotoxicity in rat PC12 cells assessed as cell viability at 10 and 20 uM pre-incubated for 24 hrs before 6-OHDA exposure for 12 hrs in presence of shNrf2 by MTT assay; type: functional, cell-based

Structure (SMILES) | Activity [1] | Activity (PC-12 [2]) | Activity (PC-12 [3]) | Activity (PC-12 [4]) | Activity (PC-12 [5]) | Activity (PC-12 [6]) | Activity [7] | Activity (PC-12 [8]) | Activity (PC-12 [9]) | Activity (PC-12 [10]) | Activity (PC-12 [11]) | Activity (PC-12 [12]) | Activity (PC-12 [13]) | Activity [14] | Activity (PC-12 [15]) | Activity (PC-12 [16]) | Activity (PC-12 [17]) | Activity (PC-12 [18])
COc1cc(/C=C/C(=O)N2CCCCC2=O)cc(OC)c1OC | Non-toxic | Active | Active | Active | Dose-dependent effect | Dose-dependent effect | Not Active | Active | Active | Active | Active | Active | Active | Active | Active | Active | inactive | inactive
COc1ccc(/C=C/C(=O)N2CCCC2=O)cc1 | Non-toxic | Active | Active | Active | Dose-dependent effect | Dose-dependent effect | Not Active | Active | Active | Active | Active | Active | Active | Active | Active | Active | inactive | inactive

Reference: ChEMBL document CHEMBL3580644, “Synthesis of piperlongumine analogues and discovery of nuclear factor erythroid 2-related factor 2 (Nrf2) activators as potential neuroprotective agents” (J Med Chem, 2015)
